Measured values as given in ChEMBL document CHEMBL1165950, “Design and synthesis of new potent anticancer pyrazoles with high FLT3 kinase inhibitory selectivity” (Bioorg Med Chem, 2010).

Legend:
Format in all cases: functional
Details in all cases: read-out: Activity
SF-539 = assay: Cytotoxicity against human SF539 cells assessed as cell growth at 10 uM
Summary of the method: (§1)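 NCI-60 screen: cells grown in RPMI 1640 with 5% FBS and 2 mM L-glutamine, plated at 5000–40,000 cells/well according to doubling time, and preincubated 24 h at 37 °C, 5% CO2. The single 10 µM dose (DMSO stock) was added, then incubated 48 h. Cells were TCA-fixed and stained with 0.4% SRB, read at 515 nm, and growth % calculated against time-zero and control plates.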

SNB-19 = assay: Cytotoxicity against human SNB19 cells assessed as cell growth at 10 uM; summary of the method: as §1
SNB-75 = assay: Cytotoxicity against human SNB75 cells assessed as cell growth at 10 uM; summary of the method: as §1
U-251 = assay: Cytotoxicity against human U251 cells assessed as cell growth at 10 uM; summary of the method: as §1
LOX IMVI = assay: Cytotoxicity against human LOXIMVI cells assessed as cell growth at 10 uM; summary of the method: as §1
Malme-3M = assay: Cytotoxicity against human MALME-3M cells assessed as cell growth at 10 uM; summary of the method: as §1
M14 = assay: Cytotoxicity against human M14 cells assessed as cell growth at 10 uM; summary of the method: as §1
MDA-MB-435 = assay: Cytotoxicity against human MDA-MB-435 cells assessed as cell growth at 10 uM; summary of the method: as §1
SK-MEL-2 = assay: Cytotoxicity against human SK-MEL-2 cells assessed as cell growth at 10 uM; summary of the method: as §1
SK-MEL-28 = assay: Cytotoxicity against human SK-MEL-28 cells assessed as cell growth at 10 uM; summary of the method: as §1
SK-MEL-5 = assay: Cytotoxicity against human SK-MEL-5 cells assessed as cell growth at 10 uM; summary of the method: as §1
UACC-257 = assay: Cytotoxicity against human UACC257 cells assessed as cell growth at 10 uM; summary of the method: as §1
UACC-62 = assay: Cytotoxicity against human UACC62 cells assessed as cell growth at 10 uM; summary of the method: as §1
IGROV-1 = assay: Cytotoxicity against human IGROV1 cells assessed as cell growth at 10 uM
Summary of the method: (§2)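 Single-dose NCI-60 screen at 10 µM. Cells were grown in RPMI 1640 with 5% FBS and 2 mM L-glutamine, then treated for 48 h at 37 °C. Protein was measured by SRB staining with absorbance at 515 nm. Percentage growth was recorded, and inhibition percentage was calculated as 100 minus growth percentage.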

OVCAR-3 = assay: Cytotoxicity against human OVCAR-3 cells assessed as cell growth at 10 uM; summary of the method: as §1
OVCAR-4 = assay: Cytotoxicity against human OVCAR4 cells assessed as cell growth at 10 uM; summary of the method: as §1
OVCAR-5 = assay: Cytotoxicity against human OVCAR5 cells assessed as cell growth at 10 uM; summary of the method: as §1
OVCAR-8 = assay: Cytotoxicity against human OVCAR8 cells assessed as cell growth at 10 uM; summary of the method: as §1
NCI/ADR-RES = assay: Cytotoxicity against human NCI/ADR-RES cells assessed as cell growth at 10 uM; summary of the method: as §1
SK-OV-3 = assay: Cytotoxicity against human SKOV3 cells assessed as cell growth at 10 uM; summary of the method: as §1
786-0 = assay: Cytotoxicity against human 786-0 cells assessed as cell growth at 10 uM; summary of the method: as §2
A498 = assay: Cytotoxicity against human A498 cells assessed as cell growth at 10 uM; summary of the method: as §2
ACHN = assay: Cytotoxicity against human ACHN cells assessed as cell growth at 10 uM; summary of the method: as §2
CAKI-1 = assay: Cytotoxicity against human Caki1 cells assessed as cell growth at 10 uM; summary of the method: as §2
RXF 393 = assay: Cytotoxicity against human RXF393 cells assessed as cell growth at 10 uM; summary of the method: as §1
SN12C = assay: Cytotoxicity against human SN12C cells assessed as cell growth at 10 uM; summary of the method: as §1
TK-10 = assay: Cytotoxicity against human TK10 cells assessed as cell growth at 10 uM; summary of the method: as §1
UO-31 = assay: Cytotoxicity against human UO31 cells assessed as cell growth at 10 uM; summary of the method: as §1
PC-3 = assay: Cytotoxicity against human PC3 cells assessed as cell growth at 10 uM; summary of the method: as §1
DU-145 = assay: Cytotoxicity against human DU145 cells assessed as cell growth at 10 uM; summary of the method: as §2

Question: How did the growth at 10 µM (SF-539) turn out when `COc1cc(C)cc(-c2c(-c3ccnc(-c4cccc(NC(C)=O)c4)c3)cnn2CC#N)c1` was run?
Answer: 84.5%

Question: And the growth at 10 µM (SNB-19)?
Answer: 89.6%

Question: What about the growth at 10 µM (SNB-75) of the same compound?
Answer: 72.4%

Question: And the growth at 10 µM (U-251)?
Answer: 94.3%

Question: What about the growth at 10 µM (LOX IMVI) of the same compound?
Answer: 97.5%

Question: And the growth at 10 µM (Malme-3M)?
Answer: 108%

Question: And the growth at 10 µM (M14)?
Answer: 96.3%

Question: And the growth at 10 µM (MDA-MB-435)?
Answer: 99.6%

Question: What about the growth at 10 µM (SK-MEL-2) of the same compound?
Answer: 92.1%

Question: And the growth at 10 µM (SK-MEL-28)?
Answer: 104%

Question: What about the growth at 10 µM (SK-MEL-5) of the same compound?
Answer: 86.9%

Question: And the growth at 10 µM (UACC-257)?
Answer: 89.8%

Question: And the growth at 10 µM (UACC-62)?
Answer: 81.6%

Question: And the growth at 10 µM (IGROV-1)?
Answer: 98.4%

Question: And the growth at 10 µM (OVCAR-3)?
Answer: 109%

Question: And the growth at 10 µM (OVCAR-4)?
Answer: 99.7%

Question: And the growth at 10 µM (OVCAR-5)?
Answer: 91.6%

Question: And the growth at 10 µM (OVCAR-8)?
Answer: 88%

Question: And the growth at 10 µM (NCI/ADR-RES)?
Answer: 87.3%

Question: And the growth at 10 µM (SK-OV-3)?
Answer: 93.3%

Question: And the growth at 10 µM (786-0)?
Answer: 84%

Question: What about the growth at 10 µM (A498) of the same compound?
Answer: 74.2%

Question: What about the growth at 10 µM (ACHN) of the same compound?
Answer: 86%

Question: What about the growth at 10 µM (CAKI-1) of the same compound?
Answer: 77.3%

Question: And the growth at 10 µM (RXF 393)?
Answer: 81.5%

Question: What about the growth at 10 µM (SN12C) of the same compound?
Answer: 83%

Question: And the growth at 10 µM (TK-10)?
Answer: 67.1%

Question: And the growth at 10 µM (UO-31)?
Answer: 63.6%

Question: What about the growth at 10 µM (PC-3) of the same compound?
Answer: 85.8%

Question: What about the growth at 10 µM (DU-145) of the same compound?
Answer: 105%
